The source of these data is ChEMBL document CHEMBL1759902, “Synthesis and structure-activity relationship of N-(2-arylethyl) isoquinoline derivatives as human scavenger receptor CD36 antagonists” (Eur J Med Chem, 2011).

For test [1], the target named is T1, Platelet glycoprotein 4 (Homo sapiens, UniProt P16671). Nature of the test: Antagonist activity at human CD36-oxLDL binding after 2 hrs by ELISA. The method in brief: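 Plate wells coated with oxLDL at 4 °C for 8–12 h, washed with PBS and blocked in PBS/1% BSA for 1–2 h at 4 °C. His-tagged CD36 or vector control protein added for 1 h at 4 °C, then compound or hexarelin, incubated 2 h.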
T1 sequence (P16671 whole entry): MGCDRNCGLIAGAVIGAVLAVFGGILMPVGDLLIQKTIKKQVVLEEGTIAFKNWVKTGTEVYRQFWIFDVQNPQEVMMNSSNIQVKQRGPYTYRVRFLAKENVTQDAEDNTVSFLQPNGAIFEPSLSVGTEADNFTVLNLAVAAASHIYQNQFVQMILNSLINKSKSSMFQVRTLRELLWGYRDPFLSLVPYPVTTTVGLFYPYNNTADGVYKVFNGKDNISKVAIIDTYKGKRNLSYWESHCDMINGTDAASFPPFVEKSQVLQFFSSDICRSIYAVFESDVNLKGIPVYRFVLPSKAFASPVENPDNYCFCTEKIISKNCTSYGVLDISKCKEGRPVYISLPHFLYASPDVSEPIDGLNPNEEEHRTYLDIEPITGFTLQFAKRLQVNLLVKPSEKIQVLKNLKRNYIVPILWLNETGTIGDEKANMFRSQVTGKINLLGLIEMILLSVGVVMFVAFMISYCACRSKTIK
(In general: In an ELISA, binding on a coated surface is turned into a signal by an enzyme label.)

Test [2] addresses T1, Platelet glycoprotein 4. Put plainly: Antagonist activity at human CD36 expressed in insect Sf9 cells assessed as inhibition of DiL-acetylated LDL uptake at 10 ug/ml after 5 hrs by fluorometric analysis. It counts as functional. The essentials:
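Sf9 cells in Grace's medium with 10% heat-inactivated FBS at 27 °C, plated at 6.0×10⁵ cells/well, infected 1 h with recombinant hCD36 or wild-type baculovirus, then refed. After two days, washed into Grace/0.5% BSA. Compound added from DMSO for 1 h at 27 °C, then DiI-AcLDL.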

The target of test [3] is T1, Platelet glycoprotein 4. Nature of the test: Antagonist activity at human CD36-oxLDL binding at 10 ug/mL after 2 hrs by ELISA.
The target of test [4] is T1, Platelet glycoprotein 4. Nature of the test: Antagonist activity at human CD36-oxLDL binding at 10 uM after 2 hrs by ELISA.

Structures are written as SMILES. Activity calls are given as the source filed them. No cut-off for these calls is given here. Non-standard residues stand in square brackets, D forms with d. Residues, ends and D or L forms follow the SMILES beside them. dTrp(2-Me) = Cc1[nH]c2ccccc2c1C[C@@H](N)C(=O)O

The molecule `Oc1ccc2cc[n+](CCc3cccc(C(F)(F)F)c3)cc2c1` gave an IC50 on Platelet glycoprotein 4 [1] of 3.39 µM. In addition, the inhibition entry at Platelet glycoprotein 4 [2] is “Active”. Moreover, the inhibition on Platelet glycoprotein 4 [3] was 48.4%.
`COc1cc2c[n+](CCc3cccc(Cl)c3)ccc2cc1O` showed an inhibition at Platelet glycoprotein 4 [3] of 33.6%.
In turn, `COc1cc2cc[n+](CCc3ccccc3)cc2cc1OC` had an inhibition on Platelet glycoprotein 4 [3] of 10%.
For `COc1ccc(CC[n+]2ccc3cc(O)c(OC)cc3c2)cc1`, the inhibition result on Platelet glycoprotein 4 [2] was “Active”. This molecule registered an inhibition at Platelet glycoprotein 4 [3] of 76.3%.
With `Oc1ccc2cc[n+](CCc3ccccc3)cc2c1`, the inhibition on Platelet glycoprotein 4 [3] is under 10%.
`COc1ccc2cc[n+](CCc3ccc(F)cc3)cc2c1O`: at Platelet glycoprotein 4 [3], the inhibition came to 29.6%.
On the same count and under the same terms, under `COc1ccc(CC[n+]2ccc3cc(OC)c(OC)cc3c2)cc1` stands 28.6%; under `COc1ccc2cc[n+](CCc3ccccc3C)cc2c1O`, 11.5%.
On to `COc1ccc2cc[n+](CCc3ccccc3C)cc2c1OC`, for which, at Platelet glycoprotein 4 [1], the IC50 is 4.36 µM. Besides, the inhibition result on Platelet glycoprotein 4 [2] is “Active”. The molecule also yielded an inhibition at Platelet glycoprotein 4 [3] of 46.6%.
Consider `COc1ccc2cc[n+](CCc3ccccc3)cc2c1OC`, for which the inhibition on Platelet glycoprotein 4 [3] was under 10%.
Molecule `COc1cc2c[n+](CCc3ccc(F)cc3)ccc2cc1O` had an IC50 on Platelet glycoprotein 4 [1] of 5.99 µM. Besides, the inhibition result on Platelet glycoprotein 4 [2] was “Active”. This molecule had an inhibition on Platelet glycoprotein 4 [3] of 42.4%.
`COc1cc2c[n+](CCc3cccc(F)c3)c(O)cc2cc1O` gave an inhibition at Platelet glycoprotein 4 [3] of under 10%.
The same measure, in the same setting: under `COc1cc2cc[n+](CCc3cccc(C(F)(F)F)c3)cc2cc1OC` stands under 10%; under `COc1cc2c[n+](CCc3ccccc3)ccc2cc1O`, 31%.
Still for that read-out and setting: under `COc1cc2c[n+](CCc3ccc(Cl)cc3)ccc2cc1O` stands under 10%; under `COc1cc2cc[n+](CCc3cccc(F)c3)cc2cc1OC`, 20.9%.
`COc1ccc2cc[n+](CCc3ccccc3)cc2c1O` had an IC50 at Platelet glycoprotein 4 [1] of 0.633 µM. In addition, the inhibition result on Platelet glycoprotein 4 [2] is “Active”. Besides, the inhibition on Platelet glycoprotein 4 [3] stood at 77.9%.
Taken in the same sequence, the figures for `COc1ccc2cc[n+](CCc3cccc(F)c3)cc2c1OC` were 6.9 µM, “Active” and 52.1%.
Turning to `COc1cc2c[n+](CCc3cccc(Cl)c3)c(O)cc2cc1O`, on Platelet glycoprotein 4 [3], the inhibition is 33.2%.
As for `Oc1ccc2cc[n+](CCc3ccccc3F)cc2c1`, the inhibition on Platelet glycoprotein 4 [3] was found to be 21.7%.
Consider `COc1ccc(CC[n+]2ccc3ccc(O)cc3c2)cc1`, for which, at Platelet glycoprotein 4 [3], the inhibition worked out at 28.7%.
Same read-out and setting: under `COc1cc2cc[n+](CCc3ccc(Cl)cc3)cc2cc1OC` stands under 10%; under `COc1ccc2cc[n+](CCc3ccc(Cl)cc3)cc2c1OC`, 25.4%.
The same measure, in the same setting: under `COc1ccc2cc[n+](CCc3ccccc3)cc2c1` stands 47.4%.
Regarding `Cc1[nH]c2ccccc2c1C[C@@H](NC(=O)[C@@H](N)Cc1c[nH]cn1)C(=O)N[C@@H](C)C(=O)N[C@@H](Cc1c[nH]c2ccccc12)C(=O)N[C@H](Cc1ccccc1)C(=O)N[C@@H](CCCCN)C(N)=O` (H-H[dTrp(2-Me)]AW[dF]K-NH2), the inhibition on Platelet glycoprotein 4 [4] came to 37.6%.
On Platelet glycoprotein 4 [3], `COc1ccc(CC[n+]2ccc3ccc(OC)c(O)c3c2)cc1` showed an inhibition of under 10%.
The same measure, in the same setting: under `COc1cc2c[n+](CCc3ccccc3C)c(O)cc2cc1O` stands under 10%.

For orientation: IC50 means the concentration at which inhibition is half-maximal. Read a low IC50 as greater potency in that assay. Broadly, the inhibition is the share of the control response that was lost under treatment.
